# Data published in ChEMBL document CHEMBL4138319, “Discovery, Synthesis, Pharmacological Profiling, and Biological Characterization of Brintonamides A-E, Novel Dual Protease and GPCR Modulators from a Marine Cyanobacterium” (J Med Chem, 2018).
# The source made the active and inactive calls. The rule behind the calls is not given here. Square brackets hold non-standard residues; d marks the D form. Peptide text beside a SMILES is read from it. * marks the point of attachment. X1 = CC[C@H](C)[C@@H](OC(=O)/C=C/c1ccccc1)C(=O)*; dNMeF = CN[C@H](Cc1ccccc1)C(=O)O; NMeL = CN[C@@H](CC(C)C)C(=O)O
# What was measured:
# [1] = target: Somatostatin receptor type 3 (Homo sapiens, UniProt P32745); assay: Antagonist activity at human SSTR3 expressed in HEK293 cells assessed as [Tyr1]-somatostatin 14-induced beta-arrestin recruitment pre-incubated for 30 mins before [Tyr1]-somatostatin 14 stimulation for 90 or 180 mins by chemiluminescence method; type: functional, cell-based
# Sequence of Somatostatin receptor type 3 (P32745 whole entry): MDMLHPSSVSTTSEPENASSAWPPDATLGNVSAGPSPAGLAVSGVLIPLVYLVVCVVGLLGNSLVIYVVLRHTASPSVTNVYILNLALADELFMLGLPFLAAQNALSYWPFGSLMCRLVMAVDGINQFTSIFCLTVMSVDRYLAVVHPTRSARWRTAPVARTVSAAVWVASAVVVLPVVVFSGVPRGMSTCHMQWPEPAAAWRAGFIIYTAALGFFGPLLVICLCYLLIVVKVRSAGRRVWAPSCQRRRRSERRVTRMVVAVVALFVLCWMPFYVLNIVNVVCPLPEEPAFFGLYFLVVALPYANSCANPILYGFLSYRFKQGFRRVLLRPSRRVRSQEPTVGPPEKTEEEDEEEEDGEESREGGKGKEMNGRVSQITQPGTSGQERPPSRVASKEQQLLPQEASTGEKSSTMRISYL
# Method in brief: (§1)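 PathHunter β-arrestin complementation assay, antagonist mode. Cells co-express ProLink-tagged GPCR and enzyme-acceptor-tagged β-arrestin and are pre-incubated with sample for 30 min at 37 °C or room temperature. Dose-response: 10 points, 3-fold dilutions from 20 μM, in duplicate.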
# MDA-MB-231 [2] = assay: Toxicity in human MDA-MB-231 cells assessed as inhibition of proliferation after 48 hrs by MTT assay; type: cell-based; conditions: mda-mb-231, 48 h
# Method in brief: (§2)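 MDA-MB-231 cells are grown in DMEM with 10% FBS and seeded at 10,000 cells/well for 24 h. Cells are then exposed to graded compound concentrations or DMSO for 48 h. Viability is measured by MTT.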
# Kallikrein-7 [3] = target: T1, Kallikrein-7 (Homo sapiens, UniProt P49862); assay: Inhibition of kallikrein 7-mediated Dsg-2 shedding in human MDA-MB-468 cells at 0.01 to 10 uM incubated for 48 hrs by ELISA; type: cell-based
# T1 sequence (P49862 30-253 limits assumed): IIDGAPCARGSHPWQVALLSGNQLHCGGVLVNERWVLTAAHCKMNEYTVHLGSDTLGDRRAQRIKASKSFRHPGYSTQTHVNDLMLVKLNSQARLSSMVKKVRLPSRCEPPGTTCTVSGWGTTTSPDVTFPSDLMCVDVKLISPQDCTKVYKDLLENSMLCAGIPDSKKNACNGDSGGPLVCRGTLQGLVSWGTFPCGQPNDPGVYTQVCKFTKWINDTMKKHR
# MDA-MB-231 [4] = assay: Antiproliferative activity against siCCR10 knockdown human MDA-MB-231 cells after 48 hrs by MTT assay; type: functional
# Method in brief: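 MDA-MB-231 cells are incubated with 50 nM CCR10 siRNA, which gives 60% knockdown confirmed by RT-qPCR. Proliferation is compared with negative-control siRNA, mean ± SD, n = 3.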
# [5] = target: T2, Atypical chemokine receptor 3 (Homo sapiens, UniProt P25106); assay: Agonist activity at human CXCR7 expressed in CHOK1 cells assessed as induction of beta-arrestin recruitment at 10 uM by chemiluminescence method; type: functional, cell-based
# T2 sequence (P25106 whole entry): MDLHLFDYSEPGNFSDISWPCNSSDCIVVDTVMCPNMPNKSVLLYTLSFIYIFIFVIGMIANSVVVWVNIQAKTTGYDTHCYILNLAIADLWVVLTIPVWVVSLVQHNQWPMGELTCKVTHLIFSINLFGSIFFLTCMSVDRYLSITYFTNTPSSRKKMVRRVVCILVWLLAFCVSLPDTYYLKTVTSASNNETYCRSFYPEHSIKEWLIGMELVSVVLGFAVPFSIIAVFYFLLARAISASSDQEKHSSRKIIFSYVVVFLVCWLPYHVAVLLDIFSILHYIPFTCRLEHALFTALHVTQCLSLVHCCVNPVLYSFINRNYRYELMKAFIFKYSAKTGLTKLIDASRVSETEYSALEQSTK
# [6] = target: T3, C-C chemokine receptor type 10 (Homo sapiens) (UniProt P46092); assay: Antagonist activity at CCR10 in human MDA-MB-231 cells assessed as inhibition of CCL27-induced proliferation preincubated for 2 hrs followed by CCL27 addition measured after 48 hrs by MTT assay; type: functional, cell-based
# T3 sequence (whole entry): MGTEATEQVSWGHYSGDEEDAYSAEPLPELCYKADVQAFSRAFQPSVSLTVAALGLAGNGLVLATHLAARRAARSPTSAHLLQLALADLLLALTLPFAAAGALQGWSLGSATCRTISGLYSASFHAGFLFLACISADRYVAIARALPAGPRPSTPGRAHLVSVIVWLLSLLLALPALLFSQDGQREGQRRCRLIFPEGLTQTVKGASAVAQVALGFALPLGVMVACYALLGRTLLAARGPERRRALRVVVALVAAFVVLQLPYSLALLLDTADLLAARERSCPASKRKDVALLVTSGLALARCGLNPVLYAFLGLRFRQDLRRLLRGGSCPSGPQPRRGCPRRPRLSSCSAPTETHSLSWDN
# Method in brief: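 MDA-MB-231 cells are seeded at 10,000/well in serum-free DMEM for 24 h, then pretreated with compound for 2 h. CCL27 is added at 1 μg/mL final for 48 h. Viability is measured by MTT and compared with solvent control, mean ± SD, n = 3.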
# MDA-MB-231 [7] = assay: Antimigratory activity against human MDA-MB-231 cells at 10 uM after 48 hrs by transwell migration assay relative to control; type: functional
# Kallikrein-7 [8] = target: T1, Kallikrein-7; assay: Mixed type inhibition of kallikrein 7 (unknown origin) using fluorescently labeled peptide substrate by fluorescence assay based Michaelis-Menten kinetic plot analysis
# Oxytocin receptor = target: T4, Oxytocin receptor (Homo sapiens, UniProt P30559); assay: Antagonist activity at human OXTR expressed in CHOK1 cells assessed as oxytocin-induced beta-arrestin recruitment pre-incubated for 30 mins before oxytocin stimulation for 90 or 180 mins by chemiluminescence method; type: functional, cell-based; method in brief: as §1
# T4 sequence (P30559 whole entry): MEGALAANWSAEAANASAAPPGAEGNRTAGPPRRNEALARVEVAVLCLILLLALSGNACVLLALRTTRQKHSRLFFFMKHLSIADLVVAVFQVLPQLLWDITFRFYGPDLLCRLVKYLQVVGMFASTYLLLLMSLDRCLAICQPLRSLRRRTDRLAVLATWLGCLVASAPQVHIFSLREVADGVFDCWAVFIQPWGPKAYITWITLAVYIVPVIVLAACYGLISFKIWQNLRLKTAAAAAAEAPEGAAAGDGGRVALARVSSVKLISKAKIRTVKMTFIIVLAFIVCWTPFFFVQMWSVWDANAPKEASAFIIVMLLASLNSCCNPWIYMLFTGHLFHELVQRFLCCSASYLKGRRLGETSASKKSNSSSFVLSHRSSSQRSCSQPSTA
# Kallikrein-7 [9] = target: T1, Kallikrein-7; assay: Inhibition of recombinant human kallikrein 7 assessed as decrease in cleavage of desmoglein-2 at 10 uM after 30 mins or 2 hrs by silver staining based SDS-PAGE analysis
# [10] = target: T2, Atypical chemokine receptor 3; assay: Agonist activity at human CXCR7 expressed in CHOK1 cells assessed as induction of beta-arrestin recruitment by chemiluminescence method; type: functional, cell-based
# Method in brief: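 PathHunter β-arrestin enzyme-fragment complementation assay in cells stably co-expressing ProLink-tagged GPCR and enzyme-acceptor-tagged β-arrestin. Sample is added to cells and incubated 90 or 180 min at 37 °C or room temperature, with 1% final vehicle. Detection reagent is added for 1 h at room temperature and chemiluminescence is read. % activity is taken relative to vehicle and maximal control ligand. Dose-response: 10 points, 3-fold dilutions from 20 μM, in duplicate.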
# MDA-MB-231 [11] = assay: Antiproliferative activity against human MDA-MB-231 cells after 48 hrs by MTT assay; type: functional, cell-based; conditions: Homo sapiens, MDA-MB-231, 48 h; read-out: IC50; method in brief: as §2
# Kallikrein-7 [12] = target: T1, Kallikrein-7; assay: Inhibition of recombinant human kallikrein 7 assessed as decrease in cleavage of E-cadherin at 10 uM after 30 mins or 2 hrs by silver staining based SDS-PAGE analysis
# [13] = target: T2, Atypical chemokine receptor 3; assay: Agonist activity at human CXCR7 expressed in CHOK1 cells assessed as induction of beta-arrestin recruitment at 20 uM by chemiluminescence method; type: functional, cell-based
# Substance-K receptor = target: T5, Substance-K receptor (Homo sapiens, UniProt P21452); assay: Antagonist activity at human TACR2 expressed in CHOK1 cells assessed as substance P-induced beta-arrestin recruitment pre-incubated for 30 mins before substance P stimulation for 90 or 180 mins by chemiluminescence method; type: functional, cell-based; method in brief: as §1
# T5 sequence (P21452 whole entry): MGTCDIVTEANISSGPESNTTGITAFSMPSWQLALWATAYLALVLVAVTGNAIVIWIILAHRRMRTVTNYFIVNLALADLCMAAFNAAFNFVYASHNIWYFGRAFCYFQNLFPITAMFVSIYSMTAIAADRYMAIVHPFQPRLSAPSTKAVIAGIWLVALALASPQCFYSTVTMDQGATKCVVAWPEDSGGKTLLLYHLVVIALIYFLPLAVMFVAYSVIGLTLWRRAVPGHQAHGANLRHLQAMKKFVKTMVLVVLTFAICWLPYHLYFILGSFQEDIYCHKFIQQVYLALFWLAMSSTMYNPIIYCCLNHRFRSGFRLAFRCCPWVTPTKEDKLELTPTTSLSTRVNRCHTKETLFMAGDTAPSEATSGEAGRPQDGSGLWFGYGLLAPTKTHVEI
structure (smiles),measurement,setting,value
CC[C@H](C)[C@@H](OC(=O)/C=C/c1ccccc1)C(=O)N1CCC[C@H]1C(=O)NCC(=O)N(C)[C@@H](CC(C)C)C(=O)N[C@@H](C)C(=O)N(C)[C@H](Cc1ccccc1)C(=O)N1CCC[C@H]1C(=O)OC (X1-PG[NMeL]A[dNMeF]P-OMe),IC50,[1],3.12 µM
same,Activity,MDA-MB-231 [2],Non-Toxic
same,inhibition,Kallikrein-7 [3],inactive
same,Activity,MDA-MB-231 [4],10%
same,Activity,[5],86%
same,inhibition,[6],Dose-dependent effect
same,Activity,MDA-MB-231 [7],60%
same,inhibition,Kallikrein-7 [8],Active
same,IC50,Oxytocin receptor,6.78 µM
same,inhibition,Kallikrein-7 [9],Active
same,EC50,[10],3.97 µM
same,IC50,MDA-MB-231 [11],16.7 µM
same,inhibition,Kallikrein-7 [12],Active
same,Activity,[13],91%
same,IC50,Substance-K receptor,1.79 µM
